The text below walks through data of ChEMBL document CHEMBL4020840, “Synthesis and Biological Evaluation of Selenium-Containing 4-Anilinoquinazoline Derivatives as Novel Antimitotic Agents” (J Med Chem, 2018).

For assay [1], the system named is A549. In words: Induction of apoptosis in human A549 cells assessed as upregulation of Bax level at 2 to 4 nM after 24 to 48 hrs by Western blot method. The format is functional, cell-based. The method in brief:
(§1)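 A549 seeded in 60 mm dishes at 5 × 10⁵ cells and treated for 24 or 48 h. Lysed in RIPA buffer on ice for 30 min and spun at 12 500g. Protein measured by BCA; 40 μg run on 8−12% SDS−PAGE and moved to nitrocellulose. Blocked in 5% milk, primary antibodies at 4 °C overnight, HRP secondary 2 h, ECL detection.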
For orientation: A western blot detects proteins with antibodies after separation by electrophoresis.

The species named for assay [2] is Sus scrofa. In words: Inhibition of porcine brain tubulin polymerization measured every 60 secs for 90 mins by DAPI staining based fluorescence assay. An outline of the steps:
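Purified tubulin was tested in a kit assay. Final buffer: 80 mM PIPES sesquisodium (pH 6.9), 2.0 mM MgCl₂, 0.5 mM EGTA, 1 mM GTP, 10.2% glycerol. Compound (0.1–10 μM) was prewarmed at 37 °C for 1 min before tubulin was added. DAPI reporter fluorescence (ex 340 / em 410 nm) was read every 60 s for 90 min. Area under the curve gave percent inhibition versus control and the IC50.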

The subject of assay [3] is A549. In words: Induction of mitochondrial membrane disruption in human A549 cells at 2 to 8 nM after 48 hrs by JC1/Hoechst 33342 staining based flow cytometry. Format: functional, cell-based. (In general: Flow cytometry measures light scatter and fluorescence of single cells or particles in a stream.)
The subject of assay [4] is A549. In words: Disruption of microtubule network in human A549 cells at 4 to 8 nM after 12 hrs by Hoechst 33342 staining based laser scanning confocal microscopic method. Format: cell-based. The method in brief:
(§2)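 A549 and HeLa cells at 3 × 10⁵ per confocal dish, grown 24 h, then exposed to compound (2, 4 or 8 nM) or 0.01% DMSO for 12 h. Fixed in 4% paraformaldehyde at 37 °C for 15 min, permeabilised with 0.5% Triton X-100, blocked with 10% goat serum. Stained with mouse anti-tubulin at 4 °C overnight, then Alexa-Fluor 488 secondary; Hoechst 33342 nuclear stain; confocal imaging.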

Assay [5] deals with MCF7. Briefly: Induction of morphological changes in human MCF7 cells at 2 to 8 nM after 48 hrs by confocal microscopic method. The format is functional, cell-based. The method in brief:
(§3)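 Human cancer cells were treated at the indicated concentrations, or 0.01% DMSO vehicle, for 48 h. Cells were then fixed and their morphology was examined by microscopy with a 20× objective.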

In assay [6] the test system is A549. In words: Induction of apoptosis in human A549 cells assessed as downregulation of Bcl2 level at 2 to 4 nM after 24 to 48 hrs by Western blot method. The format is functional, cell-based. The method in brief:
as §1

Assay [7] has as its system HeLa. Briefly: Disruption of microtubule network in human HeLa cells at 2 nM after 12 hrs by Hoechst 33342 staining based laser scanning confocal microscopic method. The format is cell-based. An outline of the steps: as §2
Assay [8] concerns MGC-803. In words: Induction of morphological changes in human MGC803 cells at 2 to 8 nM after 48 hrs by confocal microscopic method. Format: functional, cell-based. An outline of the steps: as §3
In assay [9] the test system is A549. Briefly: Disruption of microtubule network in human A549 cells at 2 nM after 12 hrs by Hoechst 33342 staining based laser scanning confocal microscopic method. Format: cell-based. The method in brief: as §2
Assay [10] deals with A549. Briefly: Induction of ROS generation in human A549 cells at 2 to 8 nM after 12 hrs by DCFH-DA staining based fluorescence microscopic method. The format is functional, cell-based. The method in brief: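 A549 plated at 3 × 10⁵ cells/well and grown 24 h, then exposed to compound (2, 4, 8 nM) for 12 h. Loaded with DCFH-DA in fresh medium at 37 °C for 30 min and washed three times with PBS. DCF fluorescence read at excitation 488 and emission 525 nm. Images taken after Hoechst 33342 nuclear staining.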

Assay [11] deals with A549. In words: Cell cycle arrest in human A549 cells assessed as accumulation at G2/M phase up to 24 hrs by propidium iodide staining based flow cytometry. Format: functional. The method in brief:
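A549 seeded in six-well plates at 3 × 10⁵ cells/well and treated for 12 or 24 h; vehicle 0.01% DMSO. Cells fixed overnight in ice-cold 70% ethanol, treated with RNase A at 37 °C for 30 min, then stained with PI at 4 °C for 30 min. About 10 000 events acquired by flow cytometry at 488 nm; three experiments.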

For assay [12], the system named is HeLa. In words: Disruption of microtubule network in human HeLa cells at 4 to 8 nM after 12 hrs by Hoechst 33342 staining based laser scanning confocal microscopic method. The format is cell-based. The method in brief:
as §2

The subject of assay [13] is HeLa. In words: Induction of morphological changes in human HeLa cells at 2 to 8 nM after 48 hrs by confocal microscopic method. Format: functional, cell-based. The method in brief: as §3
Assay [14] has as its system A549. Briefly: Induction of apoptosis in human A549 cells assessed as upregulation of Bad level at 2 to 4 nM after 24 to 48 hrs by Western blot method. The format is functional, cell-based. The method in brief: as §1
For assay [15], the system named is A549. In words: Antimigratory activity against human A549 cells assessed as suppression of wound healing at 4 nM after 24 hrs by phase contrast microscopic method. The format is functional, cell-based. An outline of the steps: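 Scratch wound assay: A549 plated at 5 × 10⁴ cells/dish and grown 24 h before scraping with a 10 μL tip. Medium then swapped to serum-free DMEM containing compound (4 nM) for 24 h. After a PBS wash, wound images taken at 0 and 24 h; at least three independent experiments.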

Activity calls are given as the source filed them. The calls are words filed in the database; no cut-off is given here.

For `C[Se]c1ccc(N(C)c2nc(C)nc3ccccc23)cc1`, the result in [1], in assay [3], in [4], in assay [5], in assay [6] and in assay [8] was Active. For the same compound, the outcome in assay [10], in assay [12], in assay [13], in [14] and in assay [15] was Active. Besides, the inhibition result in [2] is “Dose-dependent effect”. Further, the outcome in assay [7] and in [9] was inactive. The Activity result in assay [11] is “Dose-dependent effect”.
